Test results: ChEMBL document CHEMBL1121923, “N2- and C-7 substituted actinomycin D analogues: synthesis, DNA-binding affinity, and biochemical and biological properties. Structure-activity relationship” (J Med Chem, 1981)
Converted amounts (≈) assume the structure as drawn. *1 amine or outer side, *2 acyl side, *3 side chain or, on linkers, in order; H or OH if unused. Where a SMILES comes first, the peptide text is derived from it. Bridges are numbered along the chain shown (N, C = ends). Roman numbers before positions name the chains, in order. [ ]: non-standard residue; d: D form. Actinocin(9to1) = Cc1c2oc3c(C)ccc(C(=O)[*:1])c3nc-2c(C(=O)[*:2])c(N)c1=O; NMeV = CN[C@H](C(=O)O)C(C)C; Sar = CNCC(=O)O

Experiments:
Calf thymus DNA [1] = assay: Apparent number of binding sites per base pairs in DNA; type: nucleic-acid assay; conditions: Bos taurus
Outline: (§1)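 Calf thymus DNA; spectral titration; binding isotherms in 0.01 M phosphate buffer, pH 7.0, 20 °C; Kapp (per base pair) and Bapp (drug binding sites per base pair) taken from Scatchard plot.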

Calf thymus DNA [2] = assay: Apparent binding constant calf thymus DNA-drug complex; type: nucleic-acid assay; conditions: Bos taurus; outline: as §1
Calf thymus DNA [3] = assay: Apparent number of binding sites per base pairs in DNA; Not measurable; type: nucleic-acid assay; conditions: Bos taurus; outline: as §1
P388 [4] = assay: Concentration required for 50% inhibition of incorporation of labeled uridine by P388 cells for the synthesis of RNA (in vitro); e indicates values are high and variable; type: functional, cell-based; conditions: Mus musculus
P388 [5] = assay: Concentration required for 50% inhibition of incorporation of labeled thymidine by p388 cells for synthesis of DNA (in vitro); e indicates values are high and variable; type: functional, cell-based; conditions: Mus musculus
CCRF-CEM = assay: In vitro antitumor activity against human lymphoblastic leukemia cells.; type: functional; conditions: read-out: ID50 (the source's name)
Outline: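 Human lymphoblastic leukemia CCRF-CEM cells grown in suspension culture; growth inhibition in vitro; ID50 (ng/mL) reported as the 50% inhibitory dose.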

P388 [6] = assay: Concentration required for 50% inhibition of incorporation of labeled uridine by P388 cells for the synthesis of RNA (in vitro); type: functional; conditions: Mus musculus, read-out: ED50 (the source's name)
P388 [7] = assay: Concentration required for 50% inhibition of incorporation of labeled thymidine by p388 cells for synthesis of DNA (in vitro); type: functional; conditions: Mus musculus, read-out: ED50 (the source's name)
P388 [8] = assay: Percent of increased life span of P388 cells implanted CDF1 male mice; type: functional, Mus musculus
Outline: (§2)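 CDF1 male mice, groups of seven, given 10^6 P388 cells ip on day 0; drug ip in 5% DMSO–saline on days 1, 5 and 9; controls received vehicle; range of doses tested, optimal nontoxic dose listed; median survival time; %ILS = (treated − control)/control × 100; average of two or more experiments.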

P388 [9] = assay: Median survival time of the P388 cells implanted CDF1 male mice in vivo; type: functional, Mus musculus; outline: as §2
P388 [10] = assay: Optimal dose for antitumor activity was measured in P388 cells of CDF1 male mice in vivo; type: functional, Mus musculus; outline: as §2
Bos taurus = species: Bos taurus; assay: Thermal denaturation (deltaTm) of compound against calf thymus DNA was measured; type: ADME; conditions: cattle, in vitro
Outline: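 Calf thymus DNA (MW 100 000–500 000) in 0.01 M phosphate, 5 × 10^-3 M EDTA, pH 7.0; drug 7 × 10^-4 M, DNA nucleotide 7 × 10^-3 M; 259 nm absorbance read at 0.25–1.0 °C steps; Tm taken at 50% hyperchromicity; ΔTm = complex Tm minus DNA Tm.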

Row | Compound | Bapp (Calf thymus DNA [1]) | K app (Calf thymus DNA [2]) | also measured
1 | Cc1c2oc3c(C)c(O)c(N)c(C(=O)N[C@@H]4C(=O)N[C@H](C(C)C)C(=O)N5CCC[C@H]5C(=O)N(C)CC(=O)N(C)[C@@H](C(C)C)C(=O)O[C@H]4C)c3nc-2c(C(=O)N[C@@H]2C(=O)N[C@H](C(C)C)C(=O)N3CCC[C@H]3C(=O)N(C)CC(=O)N(C)[C@@H](C(C)C)C(=O)O[C@H]2C)cc1=N | 0.121 | 2.3e+07 M⁻¹ | 
2 | CCOc1cc(C(=O)N[C@@H]2C(=O)N[C@H](C(C)C)C(=O)N3CCC[C@@H]3C(=O)N(C)CC(=O)N(C)[C@@H](C(C)C)C(=O)O[C@@H]2C)c2nc3c(C(=O)N[C@H]4C(=O)N[C@@H](C(C)C)C(=O)N5CCC[C@H]5C(=O)N(C)CC(=O)N(C)[C@H](C(C)C)C(=O)O[C@H]4C)c(N)c(=O)c(C)c-3oc2c1C | 0.097 | 6.9e+06 M⁻¹ | 
3 | Cc1c2oc3c(C)c(OCc4ccc(Cl)c(Cl)c4)cc(C(=O)N[C@@H]4C(=O)N[C@H](C(C)C)C(=O)N5CCC[C@@H]5C(=O)N(C)CC(=O)N(C)[C@@H](C(C)C)C(=O)O[C@@H]4C)c3nc-2c(C(=O)N[C@H]2C(=O)N[C@@H](C(C)C)C(=O)N3CCC[C@H]3C(=O)N(C)CC(=O)N(C)[C@H](C(C)C)C(=O)O[C@H]2C)c(N)c1=O |  | 10000 M⁻¹ | Bapp (Calf thymus DNA [3]): Not measurable; ED50 (P388 [4]): High and variable values; ED50 (P388 [5]): High and variable values
4 | Cc1c2oc3c(C)c(O)c(N)c(C(=O)N[C@H]4C(=O)N[C@@H](C(C)C)C(=O)N5CCC[C@H]5C(=O)N(C)CC(=O)N(C)[C@H](C(C)C)C(=O)O[C@H]4C)c3nc-2c(C(=O)N[C@@H]2C(=O)N[C@H](C(C)C)C(=O)N3CCC[C@@H]3C(=O)N(C)CC(=O)N(C)[C@@H](C(C)C)C(=O)O[C@@H]2C)c/c1=N/Cc1ccc[nH]1 | 0.055 | 9.2e+07 M⁻¹ | 
5 | CCCOc1cc(C(=O)N[C@@H]2C(=O)N[C@H](C(C)C)C(=O)N3CCC[C@@H]3C(=O)N(C)CC(=O)N(C)[C@@H](C(C)C)C(=O)O[C@@H]2C)c2nc3c(C(=O)N[C@H]4C(=O)N[C@@H](C(C)C)C(=O)N5CCC[C@H]5C(=O)N(C)CC(=O)N(C)[C@H](C(C)C)C(=O)O[C@H]4C)c(N)c(=O)c(C)c-3oc2c1C | 0.078 | 2.1e+06 M⁻¹ | 
6 | Cc1c2oc3c(C)c(O)c(N)c(C(=O)N[C@H]4C(=O)N[C@@H](C(C)C)C(=O)N5CCC[C@H]5C(=O)N(C)CC(=O)N(C)[C@H](C(C)C)C(=O)O[C@H]4C)c3nc-2c(C(=O)N[C@@H]2C(=O)N[C@H](C(C)C)C(=O)N3CCC[C@@H]3C(=O)N(C)CC(=O)N(C)[C@@H](C(C)C)C(=O)O[C@@H]2C)cc1=O | 0.1 | 3.2e+07 M⁻¹ | 
7 | Cc1c2oc3c(C)c(O)c(N)c(C(=O)N[C@H]4C(=O)N[C@@H](C(C)C)C(=O)N5CCC[C@H]5C(=O)N(C)CC(=O)N(C)[C@H](C(C)C)C(=O)O[C@H]4C)c3nc-2c(C(=O)N[C@@H]2C(=O)N[C@H](C(C)C)C(=O)N3CCC[C@@H]3C(=O)N(C)CC(=O)N(C)[C@@H](C(C)C)C(=O)O[C@@H]2C)c/c1=N/Cc1ccco1 | 0.055 | 3.8e+06 M⁻¹ | 
8 | COc1cc(C(=O)N[C@@H]2C(=O)N[C@H](C(C)C)C(=O)N3CCC[C@@H]3C(=O)N(C)CC(=O)N(C)[C@@H](C(C)C)C(=O)O[C@@H]2C)c2nc3c(C(=O)N[C@H]4C(=O)N[C@@H](C(C)C)C(=O)N5CCC[C@H]5C(=O)N(C)CC(=O)N(C)[C@H](C(C)C)C(=O)O[C@H]4C)c(N)c(=O)c(C)c-3oc2c1C | 0.11 | 7.7e+06 M⁻¹ | 
9 | CCOc1cc(C(=O)N[C@@H]2C(=O)N[C@H](C(C)C)C(=O)N3CCC[C@H]3C(=O)N(C)CC(=O)N(C)[C@@H](C(C)C)C(=O)O[C@@H]2C)c2nc3c(C(=O)N[C@@H]4C(=O)N[C@H](C(C)C)C(=O)N5CCC[C@H]5C(=O)N(C)CC(=O)N(C)[C@@H](C(C)C)C(=O)O[C@@H]4C)c(N)c(=O)c(C)c-3oc2c1C |  |  | IC50 (CCRF-CEM): 0.17 µg/mL (≈ 0.131 µM); EC50 (P388 [6]): 151 nM; EC50 (P388 [7]): 1630 nM; ILS (P388 [8]): 91%; MST (P388 [9]): 20 days; Optimal dose (P388 [10]): 0.45 mg/kg
10 | Cc1c2oc3c(C)ccc(C(=O)N[C@@H]4C(=O)N[C@H](C(C)C)C(=O)N5CCC[C@H]5C(=O)N(C)CC(=O)N(C)[C@@H](C(C)C)C(=O)O[C@@H]4C)c3nc-2c(C(=O)N[C@@H]2C(=O)N[C@H](C(C)C)C(=O)N3CCC[C@H]3C(=O)N(C)CC(=O)N(C)[C@@H](C(C)C)C(=O)O[C@@H]2C)c(N)c1=O [DACTINOMYCIN] (I: T[dV]P[Sar][NMeV] / II: T[dV]P[Sar][NMeV]; ester I:1-I:C, II:1-II:C; linker I:N-II:N via Actinocin(9to1)) | 0.108 | 2.3e+07 M⁻¹ | Delta Tm (Bos taurus): 7.1; IC50 (CCRF-CEM): 0.06 µg/mL (≈ 0.0478 µM); EC50 (P388 [6]): 46 nM; EC50 (P388 [7]): 996 nM; ILS (P388 [8]): 129%; MST (P388 [9]): 24 days; Optimal dose (P388 [10]): 0.125 mg/kg
11 | CCCNc1c(C(=O)N[C@@H]2C(=O)N[C@H](C(C)C)C(=O)N3CCC[C@H]3C(=O)N(C)CC(=O)N(C)[C@@H](C(C)C)C(=O)O[C@@H]2C)c2nc3c(C(=O)N[C@@H]4C(=O)N[C@H](C(C)C)C(=O)N5CCC[C@H]5C(=O)N(C)CC(=O)N(C)[C@@H](C(C)C)C(=O)O[C@@H]4C)ccc(C)c3oc-2c(C)c1=O |  |  | IC50 (CCRF-CEM): 0.45 µg/mL (≈ 0.347 µM); EC50 (P388 [6]): 1820 nM; EC50 (P388 [7]): > 5500 nM; ILS (P388 [8]): 55%; MST (P388 [9]): 17 days; Optimal dose (P388 [10]): 1.2 mg/kg
12 | Cc1c2oc3c(C)c(OCc4ccc([N+](=O)[O-])cc4)cc(C(=O)N[C@@H]4C(=O)N[C@H](C(C)C)C(=O)N5CCC[C@@H]5C(=O)N(C)CC(=O)N(C)[C@@H](C(C)C)C(=O)O[C@@H]4C)c3nc-2c(C(=O)N[C@H]2C(=O)N[C@@H](C(C)C)C(=O)N3CCC[C@H]3C(=O)N(C)CC(=O)N(C)[C@H](C(C)C)C(=O)O[C@H]2C)c(N)c1=O |  | 100000 M⁻¹ | Bapp (Calf thymus DNA [3]): Not measurable; ED50 (P388 [4]): High and variable values; ED50 (P388 [5]): High and variable values
13 | Cc1c2oc3c(C)c(O)c(N)c(C(=O)N[C@H]4C(=O)N[C@@H](C(C)C)C(=O)N5CCC[C@H]5C(=O)N(C)CC(=O)N(C)[C@H](C(C)C)C(=O)O[C@H]4C)c3nc-2c(C(=O)N[C@@H]2C(=O)N[C@H](C(C)C)C(=O)N3CCC[C@@H]3C(=O)N(C)CC(=O)N(C)[C@@H](C(C)C)C(=O)O[C@@H]2C)c/c1=N/Cc1ccccc1 | 0.049 | 5.8e+06 M⁻¹ | 
14 | CCCCOc1cc(C(=O)N[C@@H]2C(=O)N[C@H](C(C)C)C(=O)N3CCC[C@@H]3C(=O)N(C)CC(=O)N(C)[C@@H](C(C)C)C(=O)O[C@@H]2C)c2nc3c(C(=O)N[C@H]4C(=O)N[C@@H](C(C)C)C(=O)N5CCC[C@H]5C(=O)N(C)CC(=O)N(C)[C@H](C(C)C)C(=O)O[C@H]4C)c(N)c(=O)c(C)c-3oc2c1C |  | 1.1e+06 M⁻¹ | 
15 | Cc1c2oc3c(C)c(O)c(N)c(C(=O)N[C@H]4C(=O)N[C@@H](C(C)C)C(=O)N5CCC[C@H]5C(=O)N(C)CC(=O)N(C)[C@H](C(C)C)C(=O)O[C@H]4C)c3nc-2c(C(=O)N[C@@H]2C(=O)N[C@H](C(C)C)C(=O)N3CCC[C@@H]3C(=O)N(C)CC(=O)N(C)[C@@H](C(C)C)C(=O)O[C@@H]2C)c/c1=N/Cc1cccc(Oc2ccccc2)c1 | 0.055 | 8.8e+06 M⁻¹ | 
16 | Cc1c2oc3c(C)c(O)c(N)c(C(=O)N[C@H]4C(=O)N[C@@H](C(C)C)C(=O)N5CCC[C@H]5C(=O)N(C)CC(=O)N(C)[C@H](C(C)C)C(=O)O[C@H]4C)c3nc-2c(C(=O)N[C@@H]2C(=O)N[C@H](C(C)C)C(=O)N3CCC[C@@H]3C(=O)N(C)CC(=O)N(C)[C@@H](C(C)C)C(=O)O[C@@H]2C)c/c1=N/Cc1ccc(Cl)c(Cl)c1 | 0.058 | 2.6e+07 M⁻¹ | 
